# LMPTP block = LMPTP phosphatase inhibitors, primary screen, biochemical, fluorescence intensity, uHTS. Low molecular weight phosphotyrosine protein phosphatase (Homo sapiens), P24666. recombinant LMPTP-A, OMFP fluorogenic substrate. inhibition, % at 20 µM. actives 0.22% (n = 360,000);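 active = compounds that cut the enzyme signal by at least half of the control window in the single-dose screen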;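 note: plate controls were DMSO wells with enzyme plus substrate for no effect and substrate without enzyme for full effect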
#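 Test system – LMPTP-A phosphatase enzyme · Quantity – 0.625 nM LMPTP-A final · Reagent – OMFP substrate, 400 µM final · Dosing – one test concentration per compound, 20 µM, with 3% DMSO overall · Timing – 50 min enzyme reaction at room temperature, protected from light · Detection – fluorescence intensity · Controls – substrate-only low control, DMSO enzyme-plus-substrate high control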
# Scp1 inh = Scp-1 phosphatase inhibitors, primary screen, biochemical, colorimetric, uHTS | Recombinant Scp1, phosphopeptide, malachite green phosphate absorbance | inhibition, % at 20 µM | actives 0.88% (n = 340,000) | AID 493091, 2011;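 active = inhibition above about 50% at 20 µM, limit read from the data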;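 note: plate controls were DMSO wells with enzyme for no effect and wells lacking enzyme for full effect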
#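 Incubation: 45 min enzyme reaction at room temperature / System: truncated SCP-1 phosphatase (76-261aa) / Reagent: Phospho 17-mer peptide substrate / Buffer or medium: Acidic Tris acetate buffer with magnesium and detergent / Signal: absorbance at 630 nm / Doses: one concentration, 20 µM, with 1.0% DMSO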
# DNMT1 inh = human DNMT1 methyltransferase inhibitors, primary screen, biochemical, molecular beacon, fluorescence, HinP1I cleavage, uHTS | DNA (cytosine-5)-methyltransferase 1 (Homo sapiens), P26358 | actives 0.83% (n = 360,000) | inhibition (reported as % activation of signal), % at 10 µM; in the data active = inhibition above about 50%
# Target sequence (P26358 504-1616 limits assumed): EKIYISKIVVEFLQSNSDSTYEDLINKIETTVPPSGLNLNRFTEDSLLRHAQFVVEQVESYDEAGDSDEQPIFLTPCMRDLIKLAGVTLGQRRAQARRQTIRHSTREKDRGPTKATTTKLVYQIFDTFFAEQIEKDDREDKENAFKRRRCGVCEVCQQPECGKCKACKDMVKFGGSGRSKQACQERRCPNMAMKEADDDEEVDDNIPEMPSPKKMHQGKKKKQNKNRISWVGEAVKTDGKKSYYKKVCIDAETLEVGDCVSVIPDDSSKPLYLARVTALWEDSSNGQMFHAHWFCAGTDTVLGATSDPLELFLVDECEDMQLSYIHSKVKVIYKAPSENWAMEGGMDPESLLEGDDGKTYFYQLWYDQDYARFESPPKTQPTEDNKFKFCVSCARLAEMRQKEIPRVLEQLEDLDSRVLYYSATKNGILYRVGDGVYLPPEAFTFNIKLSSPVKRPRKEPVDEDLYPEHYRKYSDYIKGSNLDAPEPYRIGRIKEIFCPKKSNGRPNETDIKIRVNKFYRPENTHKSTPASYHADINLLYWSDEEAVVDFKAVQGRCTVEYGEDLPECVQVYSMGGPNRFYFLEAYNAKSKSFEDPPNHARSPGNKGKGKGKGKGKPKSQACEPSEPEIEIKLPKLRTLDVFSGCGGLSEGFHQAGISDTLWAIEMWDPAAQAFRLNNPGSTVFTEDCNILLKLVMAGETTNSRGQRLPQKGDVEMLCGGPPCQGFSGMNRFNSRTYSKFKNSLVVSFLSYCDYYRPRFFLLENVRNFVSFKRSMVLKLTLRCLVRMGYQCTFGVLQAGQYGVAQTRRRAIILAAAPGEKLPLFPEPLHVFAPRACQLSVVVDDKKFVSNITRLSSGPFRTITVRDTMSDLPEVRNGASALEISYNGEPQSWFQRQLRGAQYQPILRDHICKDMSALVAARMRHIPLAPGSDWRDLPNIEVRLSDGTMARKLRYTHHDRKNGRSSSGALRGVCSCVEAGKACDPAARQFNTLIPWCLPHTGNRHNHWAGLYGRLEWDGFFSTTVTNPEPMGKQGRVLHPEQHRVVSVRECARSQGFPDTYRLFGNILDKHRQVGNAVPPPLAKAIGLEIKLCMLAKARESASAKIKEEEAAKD
# STEP block = STEP phosphatase inhibitors, primary screen, biochemical, fluorescence intensity, uHTS; recombinant STEP, OMFP fluorogenic substrate; inhibition, % at 20 µM; Tyrosine-protein phosphatase non-receptor type 5 (Homo sapiens), P54829; actives 0.25% (n = 360,000);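 active = inhibition at 20 µM, scaled per plate between control wells, above about 37%, limit read from the data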;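 note: 0% = DMSO with enzyme and substrate and 100% = substrate only without enzyme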
#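 System: STEP (striatal-enriched tyrosine phosphatase) enzyme, cell-free; medium: Bis-Tris pH 6.0 buffer with DTT, detergent; dosing: 20 µM, 1% DMSO; times: reaction 20 min, ambient temperature; detection: fluorescence, 480/540 nm; read-out basis: normalized % inhibition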
# SUMO1 PPI mod = modulators of SUMO1 protein-protein interactions, primary screen, biochemical, uHTS; SUMO1 binding to a labelled peptide, TR-FRET, 1 h; inhibition, % at 20 µM; actives 0.33% (n = 360,000); in the data active = inhibition above about 37%
# Scp1 confirm = Scp-1 phosphatase inhibitors, retest, confirmation, biochemical, colorimetric, single concentration; shares compounds with Scp1 inh; AID 540281, 2011; recombinant SCP-1 catalytic domain, phosphate release, malachite green absorbance; inhibition, % at 20 µM; actives 61% (n = 2,500);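 note: plate controls were DMSO with enzyme for no effect and buffer wells lacking enzyme for full effect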
# Scp-1 MG ctr = colorimetric readout interference by compounds, confirmation, artefact control for Scp-1 inhibitor project, biochemical, single concentration. AID 540313, 2011. Colorimetric interference counterscreen, malachite green absorbance 630 nm. 2,500 tested, under 10 active. shares compounds with Scp1 inh. apparent inhibition (interference), % at 20 µM;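 note: compounds added after enzyme reaction finished so only phosphate colour detection is probed; plate controls were DMSO wells with completed Scp-1 reaction for no effect and substrate wells lacking enzyme for full effect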
# Scp-1 Tm shift = Scp-1 binding by thermal shift, confirmation, orthogonal assay for Scp-1 inhibitor project, biophysical, differential scanning fluorimetry | Recombinant SCP1, Sypro Orange thermal shift Tm | shares compounds with Scp1 inh | thermal shift relative to vanadate control, % at 40 µM | actives 25% (n = 1,500) | AID 540329, 2011;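 active = substances whose mean melting-temperature shift, as a percentage of the reference inhibitor's shift, reaches about 5.3%, limit read from the data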;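 note: 0% = Tm of DMSO wells and 100% = Tm with sodium orthovanadate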
# * = called active by the depositor; . = not tested or not shown; ! = not active in a repeat. Compounds with a hit are over-represented: about 1.7% of the library has one in this group of screens.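 Rule for the calls, unless noted: active = inhibition of at least 30% at 20 µM; inactive = the rest.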
SMILES,LMPTP block,Scp1 inh,DNMT1 inh,STEP block,SUMO1 PPI mod,Scp1 confirm,Scp-1 MG ctr,Scp-1 Tm shift
COc1ccc(/C=C(\C#N)C(=O)Nc2ccc3[nH]c(=O)[nH]c3c2)cc1,32,111*,24,4,-2,66*,-14,-5
O=C(CSc1nc2ccccc2c(=O)n1Cc1ccco1)NCc1ccco1,1,74*,32,3,11,74*,-3,-3
N#C/C(=C/c1ccccc1OCc1ccc(F)cc1)c1ccc(C(=O)O)cc1,1,65*,-8,2,-7,7,-21,.
COc1cccc(NC(=O)C(OC(=O)c2cnc(C)cn2)c2ccccc2)c1 (stereo unspecified),-1,-3,-16,-1,-1,.,.,.
Cc1csc(=O)n1CCC(=O)OCC(=O)N(CC(C)C)c1c(N)n(Cc2ccccc2)c(=O)[nH]c1=O,0,0,1,0,5,.,.,.
O=C(CNC1CCCCCC1)Nc1ccccc1N1CCCCC1,0,90*,0,1,-1,-9,-11,.
O=C(O)c1ccc(CNc2ccccc2C(=O)O)cc1,0,53*,39,6,8,54*,-4,-9
Cc1ccc(-c2cc(C(=O)N3CCN(c4ccc(F)cc4)CC3)c3ccccc3n2)o1,2,53*,19,2,-4,29,-17,.
Cc1csc2ncc(C(=O)N3CCCc4ccccc43)c(=O)n12,1,87*,2,0,-1,-16,-18,.
COc1ccc(C(=O)CSc2nnc(-c3ccco3)n2C)cc1,-1,0,-2,2,1,.,.,.
O=C(c1ccc([N+](=O)[O-])cc1)N1CCN(C(=O)c2ccco2)CC1,-3,9,1,-3,-26,.,.,.
COc1ccc(OC)c(-c2nc3ccccc3nc2-c2ccccc2)c1,2,58*,-2,-1,-11,-27,-22,.
CC(C)N1C(=S)N(Cc2ccco2)C(=O)C1CC(=O)Nc1ccccc1 (stereo unspecified),0,1,-3,7,5,.,.,.
CC(NC(=O)c1cc(S(=O)(=O)N2CCOCC2)ccc1N1CCCC1)c1ccc(Cl)c(Cl)c1 (stereo unspecified),2,-1,-2,8,2,.,.,.
Cc1ccc(C)c(C(O)c2ncc(-c3ccc4ccccc4c3)[nH]2)c1 (stereo unspecified),2,.,4,8,-3,.,.,.
NCCCCC(=O)O,-3,54*,-2,-3,1,-7,-11,.
COC(=O)C[C@H]1N(S(=O)(=O)c2ccc(C)cc2)C(C(C)C)CC1(C(=O)OC)C(=O)OC (stereo partly specified),-1,.,.,.,-3,.,.,.
N#C/C(=C\c1ccc(OCc2ccc(Br)cc2)cc1)C(=O)Nc1cccc(C(=O)O)c1,34,57*,28,41*,57*,59*,-14,-2
Clc1ccc(-c2nc(NCCCN3CCOCC3)c3ccccc3n2)cc1,42,2,14,-1,5,.,.,.
CS(=O)(=O)NCCSCc1ccco1,0,98*,13,-2,0,64*,-15,-5
COc1ccc(S(=O)(=O)Nc2ccc(C)c(S(=O)(=O)N3CCOCC3)c2)cc1[N+](=O)[O-],0,-4,2,5,-17,.,.,.
O=C(CCC1CC(=O)Nc2ccccc21)NCc1ccccc1 (stereo unspecified),1,-4,-4,-1,-1,.,.,.
O=C(CCN1C(=O)/C(=C/c2ccc3c(c2)OCO3)SC1=S)Nc1ccc(C(=O)O)cc1,92*,84*,5,18,4,71*,-11,8.7*
O=C(CCNC(=O)c1ccc([N+](=O)[O-])cc1)NNC(=O)c1ccncc1,-2,50*,1,-1,-28,6,-4,.
N#C/C(=C\c1ccccc1OCc1ccc(C(=O)O)cc1)C(=O)Nc1ccc(O)cc1,-1,-13,3,-4,7,.,.,.
SMILES,LMPTP block,Scp1 inh,DNMT1 inh,STEP block,SUMO1 PPI mod,Scp1 confirm,Scp-1 MG ctr,Scp-1 Tm shift
Cc1cccc(NS(=O)(=O)c2ccc(C)c(C(=O)NCC(c3cccs3)N3CCOCC3)c2)c1 (stereo unspecified),1,-10,1,-2,6,.,.,.
COc1ccccc1C(C)Nc1nc(-c2cccnc2)nc2ccccc12 (stereo unspecified),14,61*,-5,1,15,-8,-13,.
CCCc1n(CC(O)COCC2CC=CCC2)c2ccccc2[n+]1C (stereo unspecified),-1,67*,-3,-1,-3,10,-6,.
N#C/C(=C/c1ccc(OCc2ccc(C(=O)O)cc2)cc1)C(=O)Nc1ccccc1,2,71*,1,3,-15,82*,-7,-9
CC(C)CC1C(=O)N(Cc2cn(CCC3OCCO3)nn2)CCS(=O)(=O)N1Cc1ccc(-c2ccc(F)nc2)cc1 (stereo unspecified),1,.,-2,2,4,.,.,.
COc1ccc(N2CCN(C(=O)COC(=O)c3cccc(OC)c3O)CC2)cc1,-2,-4,6,1,1,.,.,.
Cc1ccc(S(=O)(=O)N(CC(=O)NC2CC3CCC2C3)c2ccccc2)cc1 (stereo unspecified),0,.,0,2,-1,.,.,.
O=S(=O)(c1ccccc1)N1CCN(C/C=C/c2ccccc2)CC1,0,-4,-2,0,-4,.,.,.
CC(C)C(=O)Nc1nnc(S(=O)(=O)N(C)c2ccc(Cl)cc2)s1,0,-12,1,-3,0,.,.,.
C[N+](C)(C)CC/C=C1/c2ccccc2CSc2ccccc21,0,77*,-3,2,3,82*,-13,-4
CCCCCC1NC(=O)NC1CCCCCC(=O)O (stereo unspecified),-2,-2,2,-1,2,.,.,.
O=C(NCC1CCCO1)c1cc(-c2ccccc2F)no1 (stereo unspecified),-1,52*,1,-1,0,-15,-14,.

# Screens deposited in PubChem by Sanford-Burnham Center for Chemical Genomics.
